Key:
[1] = Antiinflammatory activity in human CCD-39SK cells assessed as inhibition of IL-1beta-induced IL-6 production incubated for 60 mins prior to IL-1beta induction measured after 24 hrs; type: functional, cell-based
Method in brief: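 CCD-39SK fibroblasts (20 000/well) were grown in MEM with 2% charcoal/dextran-treated FBS. Cells were pretreated with compound for 60 min, then stimulated with rhIL-1β (1 ng/mL final) for 24 h at 37 °C. IL-6 in clarified supernatant was measured. […] Ten-point half-log dilutions were used, each in triplicate.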

Progesterone receptor = target: T1, Progesterone receptor (Homo sapiens, UniProt P06401); assay: Displacement of [3H]-methyltrienolone from human progesterone receptor expressed in HEK293 cells; type: cell-based
T1 sequence (P06401 whole entry): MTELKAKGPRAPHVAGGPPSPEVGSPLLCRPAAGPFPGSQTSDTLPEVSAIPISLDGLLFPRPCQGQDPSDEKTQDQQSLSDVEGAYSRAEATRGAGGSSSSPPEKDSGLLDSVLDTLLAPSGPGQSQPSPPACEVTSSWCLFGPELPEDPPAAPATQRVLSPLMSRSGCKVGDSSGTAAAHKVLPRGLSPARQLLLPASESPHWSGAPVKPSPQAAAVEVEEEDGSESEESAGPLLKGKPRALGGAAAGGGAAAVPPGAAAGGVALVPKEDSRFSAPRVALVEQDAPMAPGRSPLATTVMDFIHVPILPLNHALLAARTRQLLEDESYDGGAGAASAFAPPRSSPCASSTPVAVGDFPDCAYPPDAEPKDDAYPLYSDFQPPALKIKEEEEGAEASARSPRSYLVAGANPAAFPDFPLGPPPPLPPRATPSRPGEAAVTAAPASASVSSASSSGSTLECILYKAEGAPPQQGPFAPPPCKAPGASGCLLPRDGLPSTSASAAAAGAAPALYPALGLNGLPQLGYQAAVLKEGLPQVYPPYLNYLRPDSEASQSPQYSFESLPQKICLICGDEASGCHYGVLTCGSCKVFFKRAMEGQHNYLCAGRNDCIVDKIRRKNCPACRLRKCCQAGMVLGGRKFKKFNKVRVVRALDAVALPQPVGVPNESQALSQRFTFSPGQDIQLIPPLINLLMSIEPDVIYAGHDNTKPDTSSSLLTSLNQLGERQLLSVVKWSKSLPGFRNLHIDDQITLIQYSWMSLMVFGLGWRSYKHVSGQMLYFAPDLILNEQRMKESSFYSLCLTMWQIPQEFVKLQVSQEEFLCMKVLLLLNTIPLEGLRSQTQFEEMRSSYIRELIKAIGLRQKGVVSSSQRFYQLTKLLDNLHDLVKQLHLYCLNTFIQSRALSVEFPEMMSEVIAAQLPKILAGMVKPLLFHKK
Method in brief: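 Competition binding used lysates of HEK293 cells overexpressing the human receptor. The tracer was ³H-aldosterone for MR and ³H-methyltrienolone for PR. Competitor was tested from 0.01 nM to 10 μM. IC50 was converted to Ki by Cheng–Prusoff. Values are means of at least three experiments, each run in triplicate.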

Androgen receptor = target: T2, Androgen receptor (Homo sapiens, UniProt P10275); assay: Displacement of [3H]-methyltrienolone from human androgen receptor expressed in HEK293 cells; type: cell-based
T2 sequence (P10275 whole entry): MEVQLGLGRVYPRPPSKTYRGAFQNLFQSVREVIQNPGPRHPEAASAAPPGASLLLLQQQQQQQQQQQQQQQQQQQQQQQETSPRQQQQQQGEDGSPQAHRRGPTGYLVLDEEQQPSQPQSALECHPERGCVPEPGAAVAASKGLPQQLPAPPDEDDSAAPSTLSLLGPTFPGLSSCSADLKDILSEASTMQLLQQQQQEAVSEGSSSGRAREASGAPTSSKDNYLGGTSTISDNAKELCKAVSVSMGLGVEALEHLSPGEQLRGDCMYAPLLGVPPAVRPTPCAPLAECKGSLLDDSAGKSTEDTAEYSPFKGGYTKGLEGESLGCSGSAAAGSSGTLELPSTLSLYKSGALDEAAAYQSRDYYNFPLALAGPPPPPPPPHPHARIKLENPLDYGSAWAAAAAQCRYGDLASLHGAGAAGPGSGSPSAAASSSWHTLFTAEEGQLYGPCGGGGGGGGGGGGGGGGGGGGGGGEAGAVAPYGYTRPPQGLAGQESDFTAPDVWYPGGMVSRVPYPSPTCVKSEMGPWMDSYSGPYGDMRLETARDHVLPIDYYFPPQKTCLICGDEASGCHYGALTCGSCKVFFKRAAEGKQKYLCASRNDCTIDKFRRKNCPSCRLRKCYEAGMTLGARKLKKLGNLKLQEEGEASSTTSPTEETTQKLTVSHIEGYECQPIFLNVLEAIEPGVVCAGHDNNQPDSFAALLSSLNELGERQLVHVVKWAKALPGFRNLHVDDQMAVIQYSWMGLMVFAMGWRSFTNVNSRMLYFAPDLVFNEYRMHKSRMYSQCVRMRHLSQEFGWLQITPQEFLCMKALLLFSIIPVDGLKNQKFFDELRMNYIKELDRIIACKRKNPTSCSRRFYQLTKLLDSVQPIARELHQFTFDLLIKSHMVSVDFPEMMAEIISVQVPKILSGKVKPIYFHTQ

Row | IC50 [1] [nM] | Ki (Progesterone receptor) [nM] | Ki (Androgen receptor) [nM] | Compound
1 | 4.8 | 15.5 | 9.74 | CC/C(=C1/c2ccccc2COc2ccccc21)c1cccc(NS(C)(=O)=O)c1
2 | 75.9 | 99 | 418 | CS(=O)(=O)Nc1cccc(C=C2c3ccccc3CCc3ccccc32)c1
3 | 4.38 | 26.8 | 239 | CC/C(=C1\c2ccccc2OCc2cccc(OC)c21)c1cccc(NS(C)(=O)=O)c1
4 | 9.32 | 6.17 | 5.98 | C/C(=C1/c2ccccc2COc2ccccc21)c1cccc(NS(C)(=O)=O)c1
